Assay results reported in ChEMBL document CHEMBL4007421, “Discovery and Preclinical Characterization of 3-((4-(4-Chlorophenyl)-7-fluoroquinoline-3-yl)sulfonyl)benzonitrile, a Novel Non-acetylenic Metabotropic Glutamate Receptor 5 (mGluR5) Negative Allosteric Modulator for Psychiatric Indications” (J Med Chem, 2017).

Legend:
Rattus norvegicus [1] = experiment: Anxiolytic activity in ip dosed Wistar rat assessed as increase in water drinking time during punished period administered as suspension by Vogel punished drinking conflict test; format: functional; settings: read-out: MED
In short: (§1)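 Vogel punished-drinking test in rats, single i.p. or p.o. dose as suspension in 5% Tween 80; plasma sampled ~45 min after i.p. or ~75 min after p.o. dosing.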

Rattus norvegicus [2] = experiment: Effect on spatial learning performance in po dosed Wistar rat measured as escape latency dosed 1 hr prior to first daily trial by Morris water maze test; format: ADME, organism-based; settings: in vivo
In short: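 Morris water maze with male Harlan-Wistar rats (190–220 g): three trials a day for 4 days, hidden 10 cm platform, video tracking; 30 mg/kg p.o. in Type IV lipid formulation 1 h before first daily trial; plasma taken after last Day 4 trial; 7–17 rats/group.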

Rattus norvegicus [3] = experiment: Therapeutic index, ratio of plasma concentration causing effect on spatial learning performance in po dosed Wistar rat by Morris water maze test to plasma concentration causing anxiolytic activity in Wistar rat by Vogel punished drinking conflict test
In short: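 Index is the plasma level in rats at 30 mg/kg p.o. in the Morris water maze (sampled after the last trial on Day 4) divided by the plasma level at the Vogel minimum effective dose. Vogel plasma was sampled right after the test.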

Rattus norvegicus [4] = experiment: Therapeutic index, ratio of MED for effect on spatial learning performance in po dosed Wistar rat by Morris water maze test to MED for anxiolytic activity in Wistar rat by Vogel punished drinking conflict test
In short: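 Index is the Morris water maze minimum effective dose (oral, given 1 h before the first daily trial, 4 days of 3 trials) divided by the Vogel punished drinking minimum effective dose.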

Plasma [5] = experiment: Plasma concentration in Wistar rat at 30 mg/kg, po administered as single dose; format: ADME, organism-based; settings: in vivo
[6] = Plasma concentration in ip dosed Wistar rat at anxiolytic MED administered as suspension after 45 mins during Vogel punished drinking conflict test; format: ADME, organism-based
In short: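 Vehicle was a suspension containing 5% Tween 80, given i.p. at the Vogel minimum effective dose. Plasma was sampled about 45 min after dosing, right after the Vogel punished drinking test.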

[7] = biological target: Metabotropic glutamate receptor 5 (Homo sapiens, UniProt P41594); experiment: Negative allosteric modulation of human mGluR5a expressed in CHO cells assessed as reduction in DHPG-induced cytosolic Ca2+ influx after 10 to 20 mins by fluo-4/AM-dye based fluorometric analysis; format: functional, cell-based
Metabotropic glutamate receptor 5 (Homo sapiens, UniProt P41594), sequence (P41594 whole entry): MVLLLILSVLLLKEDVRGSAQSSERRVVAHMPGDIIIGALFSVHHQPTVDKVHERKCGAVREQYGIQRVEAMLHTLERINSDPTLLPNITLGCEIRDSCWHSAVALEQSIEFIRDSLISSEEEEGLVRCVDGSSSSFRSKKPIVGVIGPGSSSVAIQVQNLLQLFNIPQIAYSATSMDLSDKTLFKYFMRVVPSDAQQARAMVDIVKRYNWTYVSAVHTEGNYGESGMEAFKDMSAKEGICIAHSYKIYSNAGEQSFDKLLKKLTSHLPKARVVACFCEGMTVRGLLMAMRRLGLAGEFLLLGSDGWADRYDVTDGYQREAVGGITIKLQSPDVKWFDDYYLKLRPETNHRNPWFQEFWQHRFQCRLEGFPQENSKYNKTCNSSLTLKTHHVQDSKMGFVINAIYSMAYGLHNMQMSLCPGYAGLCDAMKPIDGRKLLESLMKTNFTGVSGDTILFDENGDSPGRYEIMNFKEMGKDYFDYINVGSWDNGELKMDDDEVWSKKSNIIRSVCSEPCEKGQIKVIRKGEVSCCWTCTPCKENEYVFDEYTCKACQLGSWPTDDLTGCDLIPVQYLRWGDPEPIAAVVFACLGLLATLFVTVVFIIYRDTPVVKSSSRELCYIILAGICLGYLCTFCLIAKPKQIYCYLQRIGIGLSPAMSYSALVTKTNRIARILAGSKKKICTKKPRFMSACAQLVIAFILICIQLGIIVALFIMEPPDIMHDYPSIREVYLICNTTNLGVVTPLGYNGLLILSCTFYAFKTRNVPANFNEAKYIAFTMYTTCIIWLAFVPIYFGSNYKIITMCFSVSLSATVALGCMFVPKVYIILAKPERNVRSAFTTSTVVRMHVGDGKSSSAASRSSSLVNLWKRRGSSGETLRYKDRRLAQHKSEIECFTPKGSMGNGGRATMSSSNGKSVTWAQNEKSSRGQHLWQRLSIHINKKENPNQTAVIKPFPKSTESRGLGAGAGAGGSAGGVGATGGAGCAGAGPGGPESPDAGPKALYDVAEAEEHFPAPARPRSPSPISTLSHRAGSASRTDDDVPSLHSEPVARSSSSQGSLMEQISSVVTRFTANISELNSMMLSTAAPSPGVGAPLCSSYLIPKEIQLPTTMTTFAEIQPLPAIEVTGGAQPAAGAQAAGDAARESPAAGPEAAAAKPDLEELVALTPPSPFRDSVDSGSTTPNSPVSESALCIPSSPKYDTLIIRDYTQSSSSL

[8] = biological target: Metabotropic glutamate receptor 5 (Rattus norvegicus, UniProt P31424); experiment: Displacement of [3H]M-MPEP from mGluR5 in Sprague-Dawley rat cerebrocortical membranes after 60 mins
Metabotropic glutamate receptor 5 (Rattus norvegicus, UniProt P31424), sequence (P31424 whole entry): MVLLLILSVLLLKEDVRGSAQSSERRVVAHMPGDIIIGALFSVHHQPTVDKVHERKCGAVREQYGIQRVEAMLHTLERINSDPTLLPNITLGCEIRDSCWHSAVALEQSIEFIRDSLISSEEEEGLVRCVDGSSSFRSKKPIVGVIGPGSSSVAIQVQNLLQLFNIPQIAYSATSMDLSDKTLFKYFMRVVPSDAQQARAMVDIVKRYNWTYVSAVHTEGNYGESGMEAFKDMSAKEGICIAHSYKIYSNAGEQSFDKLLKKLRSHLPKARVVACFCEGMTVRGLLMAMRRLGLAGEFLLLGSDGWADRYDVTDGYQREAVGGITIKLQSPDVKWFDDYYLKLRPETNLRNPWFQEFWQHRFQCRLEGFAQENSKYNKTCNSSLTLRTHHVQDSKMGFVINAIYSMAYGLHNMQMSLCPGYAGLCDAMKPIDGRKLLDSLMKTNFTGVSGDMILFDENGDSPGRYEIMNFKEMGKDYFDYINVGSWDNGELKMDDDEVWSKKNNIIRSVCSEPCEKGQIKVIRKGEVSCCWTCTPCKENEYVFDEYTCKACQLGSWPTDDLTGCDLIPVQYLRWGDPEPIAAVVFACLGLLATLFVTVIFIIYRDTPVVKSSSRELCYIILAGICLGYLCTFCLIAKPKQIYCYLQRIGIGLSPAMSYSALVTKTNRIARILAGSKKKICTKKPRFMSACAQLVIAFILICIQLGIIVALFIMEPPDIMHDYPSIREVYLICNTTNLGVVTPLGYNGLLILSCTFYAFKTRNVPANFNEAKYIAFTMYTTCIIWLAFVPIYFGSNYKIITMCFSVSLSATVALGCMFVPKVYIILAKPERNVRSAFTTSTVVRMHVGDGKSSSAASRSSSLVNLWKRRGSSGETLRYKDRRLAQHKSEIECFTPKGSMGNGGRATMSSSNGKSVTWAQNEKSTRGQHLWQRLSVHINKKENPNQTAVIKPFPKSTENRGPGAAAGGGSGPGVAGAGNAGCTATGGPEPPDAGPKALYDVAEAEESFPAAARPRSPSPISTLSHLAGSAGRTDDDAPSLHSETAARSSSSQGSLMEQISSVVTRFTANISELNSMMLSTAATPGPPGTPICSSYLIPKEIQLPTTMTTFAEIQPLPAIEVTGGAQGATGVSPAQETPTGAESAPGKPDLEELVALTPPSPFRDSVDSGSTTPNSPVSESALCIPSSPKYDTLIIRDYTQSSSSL

Liver [9] = experiment: Intrinsic clearance in rat liver microsomes at 2.5 uM assessed per gram of liver; format: ADME, microsome
Liver [10] = experiment: Intrinsic clearance in human liver microsomes at 2.5 uM assessed per gram of liver; format: ADME, microsome
Rattus norvegicus [11] = experiment: Anxiolytic activity in po dosed Wistar rat assessed as increase in water drinking time during punished period administered as suspension by Vogel punished drinking conflict test; format: functional; settings: read-out: MED; in short: as §1
Plasma [12] = experiment: Plasma concentration in Wistar rat at 30 mg/kg, ip administered as single dose; format: ADME, organism-based; settings: in vivo
In short: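 Rats dosed i.p. at 30 mg/kg. Plasma level was taken about 45 min after dosing, at the end of the Vogel session.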

[13] = Plasma concentration in ip dosed Wistar rat at anxiolytic MED administered as suspension after 75 mins during Vogel punished drinking conflict test; format: ADME, organism-based
Rattus norvegicus [14] = experiment: Anxiolytic activity in po dosed Wistar rat assessed as reduction in freezing behavior by contextual fearing test; format: functional; settings: read-out: MED
Rattus norvegicus [15] = experiment: Toxicity in po dosed Harlan-Wistar rat assessed as decrease in spontaneous locomotor activity photocell-based activity monitor test; format: organism-based; settings: in vivo
In short: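 Male Wistar rats were given 0, 10, 30 or 50 mg/kg p.o. Spontaneous locomotor activity (ambulatory movement) was recorded in a photocell-based activity monitor.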

Rattus norvegicus [16] = experiment: Anxiolytic activity in po dosed Wistar rat assessed as reduction in ultrasonic vocalization; format: functional

SMILES | minimal effective dose (Rattus norvegicus [1]) | Activity (Rattus norvegicus [2]) | TI (Rattus norvegicus [3]) | TI (Rattus norvegicus [4]) | concentration (Plasma [5]) | concentration at 0.75 h [6] | IC50 [7] | Ki [8] | CLint (Liver [9]) | CLint (Liver [10]) | minimal effective dose (Rattus norvegicus [11]) | concentration (Plasma [12]) | concentration at 1.25 h [13] | minimal effective dose (Rattus norvegicus [14]) | ED50 (Rattus norvegicus [15]) | ED50 (Rattus norvegicus [16])
O=S(=O)(c1ccc(F)c(Cl)c1)c1cnc2cc(F)ccc2c1-c1ccc(F)cc1 | 10 mg/kg | Toxic | <=9.1 | <=10 | 968 nM | 71 nM | 21 nM | 5.2 nM | 0.89 mL/min/g | 0.69 mL/min/g | 3 mg/kg | – | – | – | – | –
O=S(=O)(c1cc(F)cc(F)c1)c1cnc2cc(F)ccc2c1-c1ccc(F)cc1 | > 30 mg/kg | – | – | – | – | – | 25 nM | 18 nM | 0.93 mL/min/g | 0.01 mL/min/g | > 10 mg/kg | 206 nM | – | – | – | –
N#Cc1cccc(S(=O)(=O)c2cnc3cc(F)ccc3c2-c2ccc(F)cc2)c1 | 10 mg/kg | Toxic | <=8.4 | 10 | 1280 nM | 208 nM | 20 nM | 6.5 nM | 0.7 mL/min/g | 0.39 mL/min/g | 3 to 10 mg/kg | – | – | – | – | –
O=S(=O)(c1cc(F)cc(F)c1)c1cnc2cc(F)ccc2c1-c1cccc(F)c1 | > 30 mg/kg | – | – | – | – | – | 74 nM | 32.6 nM | 1.8 mL/min/g | 0.06 mL/min/g | – | 63 nM | – | – | – | –
O=S(=O)(c1cc(Cl)cc(Cl)c1)c1cnc2cc(F)ccc2c1-c1ccc(F)cc1 | > 30 mg/kg | – | – | – | – | – | 25 nM | – | 1.15 mL/min/g | 0.18 mL/min/g | – | – | 165 nM | – | – | –
CN1C(=O)CN=C(c2ccccc2)c2cc(Cl)ccc21 [DIAZEPAM] | – | – | – | – | – | – | – | – | – | – | 2.5 mg/kg | – | – | > 10 mg/kg | 9.7 mg/kg | 7.8 mg/kg
O=S(=O)(c1ccc(F)c(Cl)c1)c1cnc2cc(F)ccc2c1-c1ccc(Cl)cc1 | 30 mg/kg | Toxic | 3.9 | 10 | 866 nM | 373 nM | 27 nM | 8.3 nM | 0.45 mL/min/g | 0.39 mL/min/g | 3 to 10 mg/kg | – | – | – | – | –
O=S(=O)(c1ccc(F)c(F)c1)c1cnc2cc(F)ccc2c1-c1ccc(F)cc1 | > 30 mg/kg | – | – | – | – | – | 43 nM | 19.1 nM | 0.67 mL/min/g | 0.44 mL/min/g | – | 247 nM | – | – | – | –
